Source: publication PMC2767179 (Bioorganic & medicinal chemistry letters, 2009)

What was measured:
Myc/Max dimerization = experiment: FRET assay for inhibition of Myc-Max dimerization; type: binding
[1] = system: Src-induced oncogenic transformation in CEF; type: cell-based, chicken; conditions: CEF infected with Prague strain of Rous sarcoma virus
[2] = system: Jun-induced oncogenic transformation in CEF; type: cell-based, chicken; conditions: CEF infected with avian sarcoma virus 17
[3] = system: Myc-induced oncogenic transformation in chicken embryo fibroblasts (CEF); type: cell-based; conditions: for IC95, inhibition of foci formation: Myc-induced foci in CEF; for inhibition of foci formation: at 20 μM; for inhibition of foci formation / EOT (efficiency of transformation, no inhibition = 1): Myc-induced, CEF; for EOT (efficiency of transformation, no inhibition = 1): tested at 20 μM
Method in brief: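 Chicken embryo fibroblasts infected with the RCAS viral vector expressing transforming chicken cellular Myc. Test compound added at 20 μM. Cultures maintained for three weeks, then foci in each well counted manually by eye. Result expressed as efficiency of transformation (EOT), with no inhibition = 1. Active candidates re-tested in iterative rounds.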

CEF = experiment: Intrinsic cytotoxic activity for CEF; type: cell-based, chicken

SMILES: Cc1cc(C)c(S(=O)(=O)N[C@@H](CNC(=O)[C@@H]2CN(C(=O)CC3CCN(C(=O)OC(C)(C)C)CC3)C[C@H]2C(=O)O)C(=O)OC(C)(C)C)c(C)c1 [compound 3, mycmycin-1]
- inhibition of Myc/Max dimerization (Myc/Max dimerization): most effective inhibition
- inhibitory activity for foci formation induced by Src [1]: failed to exhibit inhibitory activity
- inhibitory activity for foci formation induced by Jun [2]: failed to exhibit inhibitory activity
- IC95, inhibition of foci formation [3]: 20 µM
- inhibition of foci formation [3]: complete inhibition of foci formation
- EOT (efficiency of transformation, no inhibition = 1) [3]: 0.05
- intrinsic cytotoxic activity for CEF (CEF): neither possess an intrinsic cytotoxic acitivity

SMILES: CNC(=O)[C@@H]1CN(C(=O)CCCCCNC(=O)OC(C)(C)C)C[C@H]1C(=O)NC[C@H](NS(=O)(=O)c1cc(Cl)sc1Cl)C(=O)OC(C)(C)C [compound 4, mycmycin-2]
- inhibition of Myc/Max dimerization (Myc/Max dimerization): less effective inhibition
- inhibitory activity for foci formation induced by Src [1]: failed to exhibit inhibitory activity
- inhibitory activity for foci formation induced by Jun [2]: failed to exhibit inhibitory activity
- IC95, inhibition of foci formation [3]: 20 µM
- inhibition of foci formation [3]: complete inhibition of foci formation
- EOT (efficiency of transformation, no inhibition = 1) [3]: 0.05
- intrinsic cytotoxic activity for CEF (CEF): neither possess an intrinsic cytotoxic acitivity
